Data reported in paper PMC3855065 (MedChemComm, 2013).
Positions count from the first letter of the chain named.

Tests used:
[1] = biological target: T1, C. hominis Beta Face DHFR (Cryptosporidium parvum, UniProt Q27552, F207A/I196A/L203A/S195A/T199A/V200A); assay: Steady-state DHFR inhibition assay against Beta Face mutant enzyme; type: biochemical; conditions: IC50 C. hominis Beta Face DHFR, Beta Face mutant enzyme, steady-state
T1 sequence (Q27552 1-521 S195A/I196A/T199A/V200A/L203A/F207A): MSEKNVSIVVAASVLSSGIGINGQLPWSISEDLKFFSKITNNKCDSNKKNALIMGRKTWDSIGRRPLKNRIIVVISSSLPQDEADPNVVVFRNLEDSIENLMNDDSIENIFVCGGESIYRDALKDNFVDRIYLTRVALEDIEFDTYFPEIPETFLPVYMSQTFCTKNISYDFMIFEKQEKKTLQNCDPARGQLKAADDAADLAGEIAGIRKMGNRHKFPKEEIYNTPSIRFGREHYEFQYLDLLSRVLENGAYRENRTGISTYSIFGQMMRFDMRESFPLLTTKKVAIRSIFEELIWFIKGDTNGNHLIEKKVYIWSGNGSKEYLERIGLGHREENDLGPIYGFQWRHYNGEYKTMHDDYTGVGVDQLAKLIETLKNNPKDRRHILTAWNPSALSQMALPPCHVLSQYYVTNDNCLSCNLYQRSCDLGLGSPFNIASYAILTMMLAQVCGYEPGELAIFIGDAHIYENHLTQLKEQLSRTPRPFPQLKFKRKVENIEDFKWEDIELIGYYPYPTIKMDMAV

[2] = system: C. hominis Beta Face DHFR; assay: as above; type: biochemical, Cryptosporidium hominis; conditions: Beta Face vs WT ChDHFR
C. hominis DHFR = biological target: T2, C. hominis DHFR (Cryptosporidium parvum, UniProt Q27552); assay: Mode of inhibition: steady-state substrate profile for H2folate and NADPH; type: biochemical
T2 sequence (Q27552 1-521): T1 sequence (Q27552 1-521 S195A/I196A/T199A/V200A/L203A/F207A) with A195S, A196I, A199T, A200V, A203L, A207F
Outline: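 Steady-state DHFR activity followed by absorbance at 340 nm. The enzyme was bifunctional TS–DHFR expressed in E. coli BL21 and purified. The test compound, from a DMSO stock, was preincubated with enzyme and substrates for 30 min before the reaction was started. Rates were normalised to an equal-volume DMSO blank. H2folate or NADPH concentration was varied, and mode was assigned from rate profiles and Lineweaver–Burk plots by Michaelis–Menten treatment.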

Human DHFR = biological target: T3, Human DHFR (Homo sapiens, UniProt P00374); assay: Steady-state DHFR inhibition assay against the human enzyme; type: biochemical; conditions: up to 1 mM mimetic
T3 sequence (P00374 1-187): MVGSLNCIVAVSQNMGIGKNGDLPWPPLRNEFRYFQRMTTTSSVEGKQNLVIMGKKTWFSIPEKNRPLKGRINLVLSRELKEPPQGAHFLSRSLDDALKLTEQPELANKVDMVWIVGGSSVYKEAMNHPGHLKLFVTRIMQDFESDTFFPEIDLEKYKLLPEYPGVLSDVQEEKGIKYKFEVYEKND
Outline: (§1)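 Each reaction (DHFR or TS) was measured spectroscopically at 340 nm under steady-state conditions. The test compound came from a DMSO stock and was incubated with enzyme and substrates for 30 min before initiation. Activity was normalised to an equal-volume DMSO control. All targets were run at identical enzyme and ligand concentrations. Values are mean ± standard deviation.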

C. hominis TS = biological target: T4, C. hominis TS (Cryptosporidium parvum, UniProt Q27552); assay: Steady-state TS inhibition assay; type: biochemical; conditions: read-out: IC50 C. hominis TS
T4 sequence (Q27552 1-521): T1 sequence (Q27552 1-521 S195A/I196A/T199A/V200A/L203A/F207A) with A195S, A196I, A199T, A200V, A203L, A207F
Outline: as §1

| SMILES | IC50 [1] [µM] | Potency against Beta Face relative to WT [2] | Vmax, NADPH substrate profile (C. hominis DHFR; in the presence of 250 µM compound (1.33 ± 0.02 in the absence)) [µmol/min] | Vmax, H2folate substrate profile (C. hominis DHFR; in the presence of 250 µM compound (1.46 ± 0.03 in the absence)) [µmol/min] | Mode of inhibition for H2folate (C. hominis DHFR; steady-state substrate profile) | Mode of inhibition for NADPH (C. hominis DHFR; steady-state substrate profile) | Inhibition of human DHFR (Human DHFR) | IC50 (C. hominis TS) [µM] | Mode of inhibition (C. hominis DHFR; data not shown) |
| --- | --- | --- | --- | --- | --- | --- | --- | --- | --- |
| CC(C)CN(C(=O)Nc1ccc(CCC(=O)O)cc1Cc1ccccc1)C(=O)c1ccc(OCC(=O)O)c(Cc2ccccc2)c1 [mimetic 2] | ~20 | at least 10 fold | 0.41 ± 0.01 | 0.48 ± 0.06 | noncompetitive (mixed) inhibitor | noncompetitive inhibitor | no inhibition | 570 ± 60 |  |
| Cc1ccc(CN(C(=O)Nc2ccc(CCC(=O)O)cc2Cc2ccccc2)C(=O)c2ccc(CCC(=O)O)c(CC(C)C)c2)cc1 [mimetic 1] |  |  |  |  |  |  |  |  | noncompetitive mode of inhibition |
